Test results reported in the M2OR odorant receptor database.

Target: T1, OR10J5 (Homo sapiens) (UniProt Q8NHC4)
T1 sequence (whole entry): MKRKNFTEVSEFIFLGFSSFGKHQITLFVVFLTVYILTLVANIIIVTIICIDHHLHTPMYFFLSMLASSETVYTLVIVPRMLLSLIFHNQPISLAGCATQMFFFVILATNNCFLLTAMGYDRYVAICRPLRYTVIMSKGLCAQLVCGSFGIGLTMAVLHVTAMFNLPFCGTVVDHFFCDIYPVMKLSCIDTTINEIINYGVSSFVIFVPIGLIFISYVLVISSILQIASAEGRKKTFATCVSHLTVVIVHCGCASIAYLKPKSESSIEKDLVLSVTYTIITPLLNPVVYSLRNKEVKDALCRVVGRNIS
Details: stereoisomer not certain
Outline: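 Each receptor–molecule pair is labelled responsive or non-responsive (inactive) according to whether the original authors judged the measured signal statistically different from baseline. The data were taken from the main text and supplementary material of published papers and checked for typos and inconsistencies. Assay methods differed by source, with transient luciferase assays in mammalian cell lines being common.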

Structure (SMILES)	odorant receptor agonist call;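 also: active if original authors judged signal statistically different from baseline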
CCCCCCC(C)=O	inactive
CCCCCOC(=O)CCCCC	inactive
O=C1CCOc2ccccc21	inactive
CCCCCCCCCS	inactive
CCCCC(C)=O	inactive
